Measurements reported in ChEMBL document CHEMBL1157547, “Structural basis for selective inhibition of purine nucleoside phosphorylase from Schistosoma mansoni: kinetic and structural studies” (Bioorg Med Chem, 2010).

Columns and labels:
[1] = Inhibition of Schistosoma mansoni purine nucleoside phosphorylase
How it was run: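 Coupled spectrophotometric assay with 5 nM SmPNP (as monomer) in 50 mM potassium phosphate, pH 7.4, with 10 uM inosine and xanthine oxidase 40 milliunits/mL. Uric acid formation read at 293 nm, 25°C, in triplicate. IC50 obtained from rates at six or more inhibitor concentrations. Values are means of at least three independent experiments.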

[2] = biological target: T1, Purine nucleoside phosphorylase (Homo sapiens, UniProt P00491); assay: Inhibition of human purine nucleoside phosphorylase
T1 sequence (P00491 whole entry): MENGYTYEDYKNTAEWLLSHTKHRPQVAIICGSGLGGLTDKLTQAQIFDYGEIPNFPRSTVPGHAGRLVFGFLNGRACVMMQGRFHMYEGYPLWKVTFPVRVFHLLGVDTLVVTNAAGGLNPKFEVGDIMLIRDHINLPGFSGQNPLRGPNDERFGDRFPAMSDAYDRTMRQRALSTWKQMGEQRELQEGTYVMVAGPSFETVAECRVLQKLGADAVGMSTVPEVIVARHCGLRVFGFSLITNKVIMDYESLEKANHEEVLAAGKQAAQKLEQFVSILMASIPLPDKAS

[3] = Selectivity ratio of IC50 for human purine nucleoside phosphorylase to IC50 for Schistosoma mansoni purine nucleoside phosphorylase

| SMILES | IC50 [1] [nM] | IC50 [2] [nM] | Ratio IC50 [3] |
| --- | --- | --- | --- |
| Nc1nc2c(Cc3ccc(OCc4ccccc4)cc3)c[nH]c2c(=O)[nH]1 | 500 | 300 | 0.6 |
| Nc1nc2c(Cc3ccncc3)c[nH]c2c(=O)[nH]1 | 3000 | 100 | 0.033 |
| Nc1ncnc2c1ccn2[C@H]1O[C@@H](CO)[C@H](O)[C@@H]1O | 200000 | 300000 | 1.5 |
| O=c1nc[nH]c2c([C@H]3O[C@@H](CO)[C@H](O)[C@@H]3O)[nH]nc12 | 47000 | 300000 | 6.4 |
| Nc1nc2c(Cc3ccccc3)c[nH]c2c(=O)[nH]1 | 1400 | – | – |
| Nc1nc2c(Cc3cccc(Cl)c3)c[nH]c2c(=O)[nH]1 | 500 | 50 | 0.1 |
| CC(C)c1ccc(Cc2c[nH]c3c(=O)[nH]c(N)nc23)cc1 | 150 | 270 | 1.8 |
| Nc1nc2c(Cc3cccnc3)c[nH]c2c(=O)[nH]1 [PELDESINE] | 800 | 200 | 0.25 |
| Nc1nc2c(ccn2[C@H]2O[C@@H](CO)[C@H](O)[C@@H]2O)c(=S)[nH]1 | 95000 | 315000 | 3.3 |
| Nc1nc2c(Cc3ccccn3)c[nH]c2c(=O)[nH]1 | 7000 | 23 | 0.003 |
